# Experimental data reported in paper PMC3259211 (Journal of Controlled Release, 2011).
# pIC50: −log10 of the molar value.
# How the values were obtained:
# CXCR4 = CXCR4 (Homo sapiens, UniProt P61073); conditions: read-out: IC50 (binding to CXCR4); reported for T140; ref [26]; cited from earlier work
# white blood cells (WBCs) = test: Mobilization of white blood cells to peripheral blood; type: in vivo, mice; conditions: 50 µg per mouse s.c., 2 h; in words
# Procedure, shortened: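 Normal mice received 50 µg test peptide s.c. in 200 µL; untreated mice were controls. Heart blood was taken under anaesthesia at 30 min, 1 h and 2 h. 100 µL blood was RBC-lysed, blocked 10 min on ice with 2% rat and 2% mouse serum, and stained for CD45.2, CD3, B220, CD11b, Gr-1 and F4/80. Cells were counted by flow cytometry with counting beads, WBCs gated as CD45.2⁺. Groups had ≥3 mice; two experiments.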
# progenitor cells = test: Mouse progenitor colony assay; type: in vivo, mice; conditions: 50 µg, post injection; in words
# Procedure, shortened: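 Mice were injected s.c. with 50 µg peptide; untreated mice were controls. 150 µL blood per mouse was plated in 3 mL MethoCult GF. Colonies were counted by inverted microscope 14 days after plating. Each group had ≥3 mice, assayed in duplicate per mouse.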
# stem cells = conditions: mice; ref [12]; cited from earlier work
# [1] = tested on: Jurkat cells (CXCL12-induced migration); conditions: Jurkat T-cells; ref [30]; cited from earlier work
# CXCR4, sequence (P61073 whole entry): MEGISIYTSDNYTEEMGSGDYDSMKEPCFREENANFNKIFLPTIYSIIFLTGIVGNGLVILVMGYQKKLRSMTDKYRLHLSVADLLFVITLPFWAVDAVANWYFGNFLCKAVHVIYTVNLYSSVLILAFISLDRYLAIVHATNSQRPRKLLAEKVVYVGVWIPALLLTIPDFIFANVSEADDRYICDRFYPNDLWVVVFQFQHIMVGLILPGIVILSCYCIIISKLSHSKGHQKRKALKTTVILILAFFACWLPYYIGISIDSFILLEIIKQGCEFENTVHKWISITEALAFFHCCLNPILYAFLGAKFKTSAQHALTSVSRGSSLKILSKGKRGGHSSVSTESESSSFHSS
Substance,pIC50 (CXCR4),time course of WBC numbers in the blood (white blood cells (WBCs)),time course of progenitors in the blood (progenitor cells),in vivo mobilization of stem cells from the bone marrow (stem cells),lowest concentration that induces maximal migration [1]
4-F-benzoyl-TN14003 [T140],8.60,remained relatively stable after 2 h,increased steadily and remained substantially elevated between 2 and 4 h post injection,"induces in vivo mobilization of stem cells from the bone marrow, which is additive in effect with G-CSF treatment",–
"CXCL12: natural human ligand of CXCR4, chemokine CXCL12/SDF-1",–,–,–,–,100 ng/mL
